Data set [1] deals with Plasmodium cynomolgi. Put plainly: Antiplasmodial activity against Plasmodium cynomolgi sporozoites infected in Rhesus monkey assessed as relapse time at 10 mg/kg/day, po administered for 7 consecutive days.
The subject of data set [2] is Plasmodium cynomolgi. The experiment in a line: Antiplasmodial activity against Plasmodium cynomolgi sporozoites infected in Rhesus monkey assessed as duration for detection of parasites in blood at 1.78 mg/kg/day, po administered for three consecutive days before infection (reference value: 8 days). The data set is classed as functional.
Data set [3] relates to Plasmodium cynomolgi. The experiment in a line: Antiplasmodial activity against Plasmodium cynomolgi sporozoites infected in Rhesus monkey assessed as delay in detection of parasites in blood at 1.78 mg/kg/day, po administered for three consecutive days before infection. The data set is classed as functional.
The nature of data set [4]: Toxicity in Plasmodium berghei sporozoites infected orally dosed mouse administered for three consecutive days one day before infection. The following applies: in vivo, po. It is filed as organism-based. In short, it runs like this: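 Mice received P. berghei sporozoites. Each compound was ground and suspended in hydroxyethylcellulose plus Tween 80, then given orally at several dose levels up to 320 mg/kg/day. Dosing was once daily for three consecutive days: the day before, 4 h before, and the day after sporozoite inoculation.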

The species entered for data set [5] is Homo sapiens. The experiment in a line: Metabolic stability in human liver microsome by LC-MS/MS method. The following applies: liver microsomes. Background: Liver microsomes are vesicles of endoplasmic reticulum, rich in cytochrome P450 enzymes.
Data set [6] deals with Plasmodium cynomolgi. The experiment in a line: Antiplasmodial activity against Plasmodium cynomolgi sporozoites infected in Rhesus monkey assessed as duration for detection of parasites in blood at 50 mg/kg/day, po administered for three consecutive days before infection (reference value: 8 days). It is filed as functional.
Data set [7] has as its system Plasmodium cynomolgi. Put plainly: Antiplasmodial activity against Plasmodium cynomolgi sporozoites infected in Rhesus monkey assessed as delay in detection of parasites in blood at 50 mg/kg/day, po administered for three consecutive days before infection. The data set is classed as functional.
The test system of data set [8] is Plasmodium falciparum. The experiment in a line: Antimicrobial activity against Plasmodium falciparum D6 by microdilution method. The following applies: Plasmodium falciparum, D6; read-out: IC50. It is filed as functional, organism-based. On the technique in general: Dilution methods test growth across graded concentrations, often in twofold steps.
Data set [9] has as its system Plasmodium falciparum. Put plainly: Antimicrobial activity against Plasmodium falciparum W2 by microdilution method. It is filed as functional, organism-based. Conditions: Plasmodium falciparum, W2; read-out: IC50.
Data set [10] concerns Plasmodium cynomolgi. The experiment in a line: Antiplasmodial activity against Plasmodium cynomolgi sporozoites infected in Rhesus monkey assessed as duration for detection of parasites in blood at 30 mg/kg/day, im administered for three consecutive days before infection (reference value: 8 days). The data set is classed as functional. The following applies: route intramuscular.

Data set [11] relates to Plasmodium berghei. The experiment in a line: Antiplasmodial activity against Plasmodium berghei sporozoites infected in orally dosed mouse administered for three consecutive days one day before infection. The following applies: po, 24 h, read-out: MED. The data set is classed as functional. The method in brief: (§1)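 Mice were inoculated with P. berghei sporozoites. For oral dosing, compounds were ground and suspended in hydroxyethylcellulose plus Tween 80; for sc dosing, they were suspended in peanut oil. Doses were given once daily on three consecutive days: the day before, 4 h before, and the day after inoculation. Several dose levels were used, up to 320 mg/kg/day. Cure was scored.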

For data set [12], the species on record is Mus musculus. The experiment in a line: Metabolic stability in mouse liver microsome by LC-MS/MS method. The following applies: liver microsomes.
The subject of data set [13] is Plasmodium cynomolgi. The experiment in a line: Antiplasmodial activity against Plasmodium cynomolgi sporozoites infected in Rhesus monkey assessed as delay in detection of parasites in blood at 30 mg/kg/day, im administered for three consecutive days before infection. The following applies: route intramuscular. It is filed as functional.
For data set [14], the system named is Plasmodium berghei. The experiment in a line: Antiplasmodial activity against Plasmodium berghei sporozoites infected in orally dosed mouse assessed as cure from infection 160 mg/kg/day, po administered for three consecutive days before infection measured after at day 31. It is filed as functional, organism-based. In short, it runs like this:
as §1

Data set [15] concerns Plasmodium cynomolgi. Put plainly: Antiplasmodial activity against Plasmodium cynomolgi sporozoites infected in Rhesus monkey assessed as duration for detection of parasites in blood at 0.316 mg/kg/day, po administered for three consecutive days before infection (reference value: 8 days). The data set is classed as functional.
The subject of data set [16] is Plasmodium cynomolgi. Put plainly: Antiplasmodial activity against Plasmodium cynomolgi sporozoites infected in Rhesus monkey assessed as delay in detection of parasites in blood at 0.316 mg/kg/day, po administered for three consecutive days before infection. It is filed as functional.

Active and inactive are the calls of the source. No cut-off for these calls is given here.

As a reminder, the half-life is how long it takes for the measured level to halve. Broadly, the IC50 is the concentration that gives 50% inhibition.

Take `CCN(CC)CCCC(C)Nc1ccnc2cc(Cl)ccc12` (stereo unspecified) [CHLOROQUINE]: the Time in data set [1] was 11 days.
With `COc1cc(NC(C)CCCN)c2ncccc2c1` (stereo unspecified) [PRIMAQUINE], the Time came out at 13 days in [2] and 5 days in data set [3].
`CC(C)N/C(=N\C1=NC(=O)C(=O)N1C(C)C)Nc1ccc(Cl)c(Cl)c1`: the MTD at 3 days in [4] is ≥ 160 mg/kg/day. The half-life in data set [5] and in [12] was > 1 h in each case. Also, the Time in data set [6] was found to be 11 days; in data set [7], 3 days; in data set [10] it was 62 days; in [13], 54 days. Further, the IC50 in data set [8] and in [9] was > 6 µg/mL throughout. In addition, the minimal effective dose in data set [11] came to 160 mg/kg/day. The outcome in data set [14] was Active.
For the compound `COc1cc(C)c2c(Oc3cccc(C(F)(F)F)c3)c(OC)cc(NC(C)CCCN)c2n1` (stereo unspecified) [TAFENOQUINE], the Time in data set [15] was determined as 10 days; in [16], 2 days.
